ChEMBL document CHEMBL1629529, “Design, synthesis, and evaluation of diarylpyridines and diarylanilines as potent non-nucleoside HIV-1 reverse transcriptase inhibitors” (J Med Chem, 2010)

Legend:
[1] = system: Human immunodeficiency virus 1; assay: Antiviral activity against HIV1 3B infected in human MT2 cells assessed as reduction in p24 antigen level after 4 days by ELISA; type: functional, organism-based
Outline: (§1)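 MT-2 cells (10^4/well) were infected with 100 TCID50 virus in RPMI 1640 with 10% FBS, with or without graded compound concentrations, overnight. Supernatant was then replaced with compound-free medium. On day 4 post-infection, supernatant was mixed 1:1 with 5% Triton X-100 and p24 antigen was quantified by ELISA. Percent inhibition was converted to EC50 with CalcuSyn. Tested at least in triplicate.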

MT2 = assay: Cytotoxicity in human MT2 cells after 4 day by XTT assay; type: cell-based; settings: mt2, 96 h
Outline: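 MT-2 cells (5 · 10^5/mL) were mixed with an equal volume of graded compound concentrations and incubated 4 days at 37 °C. XTT solution (1 mg/mL) containing 0.02 μM phenazine methosulphate was then added. After 4 h, absorbance at 450 nm was read.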

[2] = Cytotoxicity in human TZM-bl cells after 4 day by XTT assay; type: cell-based; settings: 96 h
[3] = system: Human immunodeficiency virus 1; assay: Antiviral activity against HIV1 NL4-3 infected in human TZM-bl cells after 2 days by luciferase reporter gene assay; settings: Human immunodeficiency virus 1, NL4-3, TZM-bl, 48 h; read-out: EC50
[4] = system: Human immunodeficiency virus 1; assay: Antiviral activity against multidrug resistant HIV1 A17 containing reverse transcripatseK103N and Y181C mutation infected in human MT2 cells assessed as reduction in p24 antigen level after 4 days by ELISA; type: functional, organism-based; settings: Human immunodeficiency virus 1, A17, MT2, 96 h; outline: as §1
[5] = system: Human immunodeficiency virus 1; assay: Resistance index, ratio of EC50 for multidrug resistant HIV1 RTMDR to EC50 for wild type HIV1 NL4-3; type: functional
[6] = Selectivity index, ratio of CC50 for human TZM-bl cells to EC50 for HIV1 NL4-3; type: toxicity, cell-based; settings: tzm-bl
[7] = system: Human immunodeficiency virus 1; assay: Resistance index, ratio of EC50 for multidrug resistant HIV1 A17 to EC50 for wild type HIV1 3B; type: functional
[8] = system: Human immunodeficiency virus 1; assay: Antiviral activity against multidrug resistant HIV1 RTMDR containing reverse transcriptase L74V, M41L, V106A and T215Y mutant infected in human TZM-bl cells after 2 days by luciferase reporter gene assay; settings: Human immunodeficiency virus 1, RTMDR, 48 h
[9] = Selectivity index, ratio of CC50 for human MT2 cells to EC50 for HIV1 3B; type: toxicity, cell-based; settings: for Ratio CC50/EC50: mt2
Outline: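 SI = CC50/EC50 (p24 ELISA). XTT (1 mg/mL) containing 0.02 μM PMS was added for 4 h, then absorbance was read at 450 nm. CC50 was calculated with CalcuSyn.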

[10] = system: Human immunodeficiency virus 1; assay: Antiviral activity against multidrug resistant HIV1 RTMDR containing reverse transcriptase L74V, M41L, V106A and T215Y mutant infected in human TZM-bl cells after 4 days by luciferase reporter gene assay; type: functional, organism-based; settings: Human immunodeficiency virus 1, RTMDR, 96 h
[11] = Human immunodeficiency virus 1, 3B, MT2, 96 h, read-out: EC50

SMILES	EC50 [1, 11]	CC50 (MT2)	CC50 [2]	EC50 [3]	EC50 [4]	Ratio EC50 [5]	Ratio CC50/EC50 [6]	Ratio EC50 [7]	EC50 [8]	Ratio CC50/EC50 [9]	EC50 [10]	EC50 ([1]; mt2)	selectivity ratio ([9]; MT2 cells, read-out: Ratio CC50/EC50)
CC(=O)/C=C/c1cc(C)c(Oc2cc(Nc3ccc(C#N)cc3)c(N)cc2[N+](=O)[O-])c(C)c1	0.047 µM	22.6 µM	5.88 µM	0.00633 µM									
Cc1cc(Br)cc(C)c1Oc1ccc(N)c(Nc2ccc(C#N)cc2)n1	0.033 µM	9.61 µM	15.5 µM	0.00729 µM	3.49 µM	0.93	2132	106	0.0068 µM	291			
Cc1cc(Br)cc(C)c1Oc1ccc([N+](=O)[O-])c(Nc2ccc(C#N)cc2)n1	0.045 µM	65.1 µM	> 45.7 µM	0.0502 µM	> 10 µM	1.55	> 909	>222	0.0776 µM	1447			
C=CCc1cc(C)c(Oc2ccc(N)c(Nc3ccc(C#N)cc3)n2)c(C)c1	0.067 µM	14 µM	8.46 µM	0.00689 µM	> 10 µM	2.23	1228	> 149		209	0.0154 µM		
Cc1cc(C#CC2CC2)cc(C)c1Oc1ccc([N+](=O)[O-])c(Nc2ccc(C#N)cc2)n1				> 47.2 µM								Not Active	
Cc1cc(C#CC2CC2)cc(C)c1Oc1ccc(N)c(Nc2ccc(C#N)cc2)n1	0.41 µM	5.71 µM	7.45 µM	0.0912 µM	> 10 µM	1.34	82	> 24		14	0.121 µM		
Cc1cc(C(O)C[N+](=O)[O-])cc(C)c1Oc1ccc([N+](=O)[O-])c(Nc2ccc(C#N)cc2)n1 (stereo not drawn)	1.71 µM	27.1 µM	> 44.5 µM	0.308 µM			> 145			16			
Cc1cc(C(O)C[N+](=O)[O-])cc(C)c1Oc1ccc(N)c(Nc2ccc(C#N)cc2)n1.Cl (stereo not drawn)	0.068 µM	20.6 µM	7.02 µM	0.0101 µM			695			303			
Cc1cc(/C=C/C(=O)O)cc(C)c1Oc1ccc([N+](=O)[O-])c(Nc2ccc(C#N)cc2)n1	8.12 µM	34.8 µM	27.8 µM	14.9 µM									
Cc1cc(/C=C/C(=O)O)cc(C)c1Oc1ccc(N)c(Nc2ccc(C#N)cc2)n1	0.63 µM	15.7 µM	18 µM	0.6 µM									
CC(=O)/C=C/c1cc(C)c(Oc2ccc([N+](=O)[O-])c(Nc3ccc(C#N)cc3)n2)c(C)c1	0.608 µM	> 47.9 µM	> 46.7 µM	0.0244 µM									
CC(=O)CCc1cc(C)c(Oc2ccc(N)c(Nc3ccc(C#N)cc3)n2)c(C)c1	0.055 µM	18.4 µM	9.25 µM	0.00195 µM	0.73 µM	1.64	4744	13			0.0032 µM		1840
Cc1cc(/C=C/C#N)cc(C)c1Oc1ccc([N+](=O)[O-])c(Nc2ccc(C#N)cc2)n1	0.049 µM	> 100 µM	> 48.7 µM	0.008 µM	> 10 µM	1.85	> 6082	> 204		> 2041	0.0148 µM		
Cc1cc(/C=C/C#N)cc(C)c1Oc1ccc(N)c(Nc2ccc(C#N)cc2)n1	< 0.014 µM	5.63 µM	9.75 µM	0.00071 µM	0.2 µM	0.83	13732	14		> 402	0.00059 µM		
CC(=O)/C=C/c1cc(C)c(Oc2cc(Nc3ccc(C#N)cc3)c([N+](=O)[O-])cc2[N+](=O)[O-])c(C)c1	0.35 µM	> 100 µM	24.4 µM	0.146 µM			167			> 286			
Cc1cc(/C=C/C#N)cc(C)c1Oc1cc(Nc2ccc(C#N)cc2)c([N+](=O)[O-])cc1[N+](=O)[O-]	0.37 µM	21.7 µM	> 44 µM	0.0971 µM			> 453			59.35			
Cc1cc(/C=C/C#N)cc(C)c1Oc1cc(Nc2ccc(C#N)cc2)c(N)cc1[N+](=O)[O-]	< 0.014 µM	88.2 µM	> 47.1 µM	0.00038 µM	0.095 µM	2.29	> 123842	6.79		> 6298	0.00087 µM		
Cc1cc(/C=C/C#N)cc(C)c1Oc1cc(Nc2ccc(C#N)cc2)c(N)cc1N	< 0.014 µM	18.9 µM	14.4 µM	0.0043 µM	3.05 µM	0.47	3356	128		> 1353	0.002 µM		
C#Cc1cc(C)c(Oc2ccc([N+](=O)[O-])c(Nc3ccc(C#N)cc3)n2)c(C)c1					> 10 µM	1.94		> 40			0.215 µM		
C#Cc1cc(C)c(Oc2ccc(N)c(Nc3ccc(C#N)cc3)n2)c(C)c1					1.43 µM	1.34		34			0.009 µM		
Cc1cc(I)cc(C)c1Oc1ccc(N)c(Nc2ccc(C#N)cc2)n1					1.93 µM	0.67		36					
Cc1cc(C#N)cc(C)c1Oc1ccc(N)c(Nc2ccc(C#N)cc2)n1	0.015 µM	> 100 µM			0.39 µM	1.41	13206	26		> 6667			
Cc1cc(I)cc(C)c1Oc1ccc([N+](=O)[O-])c(Nc2ccc(C#N)cc2)n1					> 10 µM	1.55		>127					
Cc1cc(C#N)cc(C)c1Oc1nc(Nc2ccc(C#N)cc2)nc(N)c1Br [ETRAVIRINE]	0.041 µM	50.7 µM	8.96 µM		0.33 µM						0.001 µM		
